According to article PMC9896656 (Investigational new drugs, 2022):
Like-named read-outs stand apart in the source and are kept apart here. Residues, ends and D or L forms follow the SMILES beside them. *: point of attachment. Cbz = O=C(OCc1ccccc1)*

Experiments:
HL-60 = assay: Differential nuclear staining; format: cell-based; settings: Homo sapiens, HL-60, 48 h
Outline: (§1)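 Cells were seeded at 10,000/well in 96-well plates; adherent lines attached overnight. A 0.1–5 μM gradient was applied for 48 h, with 1% DMSO, 1 mM H2O2 and untreated wells. PI and Hoechst 33342 (5 μg/ml each) were added 2 h before reading at 37°C. Wells were imaged to separate dead from total nuclei. CC50 was obtained by linear interpolation of the dose-response. Selectivity index uses Hs-27 as the non-cancer reference.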

[1] = Differential nuclear staining; format: cell-based; settings: human, Hs-27 cells (non-cancerous reference) versus HL-60 cells
Outline: as §1

MM1 R = assay: Differential nuclear staining; format: cell-based; settings: Homo sapiens, MM.1R, 48 h
Outline: as §1

[2] = Differential nuclear staining; format: cell-based; settings: human, Hs-27 cells (non-cancerous reference) versus MM1 R cells
Outline: as §1

CEM = assay: Differential nuclear staining; format: cell-based, human; settings: CEM; concentration used for cell cycle analysis
[3] = Differential nuclear staining; format: cell-based, human; settings: human, Hs-27 cells (non-cancerous reference) versus CEM cells
CEM cells [4] = assay: Cell cycle profile analysis; format: cell-based, human; settings: CC20, 72 h
CEM cells [5] = assay: Reactive oxygen species accumulation; format: cell-based, human; settings: 6 h, compared with DMSO-treated cells
RAMOS = assay: Differential nuclear staining; format: cell-based; settings: Homo sapiens, Ramos, 48 h
Outline: as §1

[6] = Differential nuclear staining; format: cell-based; settings: human, Hs-27 cells (non-cancerous reference) versus RAMOS cells
Outline: as §1

COLO 205 cells [7] = assay: Reactive oxygen species accumulation; format: cell-based, human; settings: COLO 205, 6 h, compared with DMSO-treated cells
COLO 205 cells [8] = assay: Annexin V-FITC/PI apoptosis/necrosis assay; format: cell-based, human; settings: COLO 205, 24 h, 2x CC50, compared to DMSO solvent control
COLO 205 cells [9] = assay: Mitochondrial membrane potential; format: cell-based, human; settings: COLO 205, 6 h, CC50 and twice the CC50, vs untreated and DMSO
[10] = Differential nuclear staining; format: cell-based; settings: human, HS-27 cells (normal foreskin, non-cancer)
Outline: as §1

[11] = Differential nuclear staining; format: cell-based; settings: human; for selectivity ratio at 48 h: Hs-27 cells (non-cancerous reference) versus MCF-10 A cells; for CC50 at 48 h: MCF-10 A cells (breast epithelial)
Outline: as §1

MM1 S = assay: Differential nuclear staining; format: cell-based; settings: Homo sapiens, MM1.S, 48 h
Outline: as §1

[12] = Differential nuclear staining; format: cell-based; settings: human, Hs-27 cells (non-cancerous reference) versus MM1 S cells
Outline: as §1

PC-3 = assay: Differential nuclear staining; format: cell-based; settings: Homo sapiens, PC-3, 48 h
Outline: as §1

[13] = Differential nuclear staining; format: cell-based; settings: human, Hs-27 cells (non-cancerous reference) versus PC-3 cells
Outline: as §1

MDA-MB-231 = assay: Differential nuclear staining; format: cell-based; settings: Homo sapiens, MDA-MB-231, 48 h
Outline: as §1

[14] = Differential nuclear staining; format: cell-based; settings: human
Outline: as §1

PANC-1 = assay: Differential nuclear staining; format: cell-based; settings: Homo sapiens, PANC-1, 48 h
Outline: as §1

[15] = Differential nuclear staining; format: cell-based; settings: human, Hs-27 cells (non-cancerous reference) versus PANC-1 cells
Outline: as §1

HT-29 = assay: Differential nuclear staining; format: cell-based; settings: Homo sapiens, HT-29, 48 h
Outline: as §1

[16] = Differential nuclear staining; format: cell-based; settings: human, Hs-27 cells (non-cancerous reference) versus HT-29 cells
Outline: as §1

[17] = Differential nuclear staining; format: cell-based; settings: human, CCD-112-CoN cells (non-cancerous colon fibroblasts)
Outline: as §1

caspase-3/7 in CEM cells = assay: Caspase-3/7 activation; format: cell-based, human; settings: 7.5 h, CC50 and twice the CC50, vs vehicle control (1% DMSO)
COLO 205 cells [18] = assay: Cell cycle profile analysis; format: cell-based, human; settings: COLO 205, CC20, 72 h
[19] = Differential nuclear staining; format: cell-based, human; settings: human, Hs-27 cells (non-cancerous reference) versus COLO 205 cells
COLO 205 = assay: Differential nuclear staining; format: cell-based, human; settings: for CC20: COLO 205, concentration used for cell cycle analysis; for CC50: Homo sapiens
[20] = test system: poly-ubiquitinated proteins in COLO 205 cells; assay: Western blot of poly-ubiquitinated proteins; format: cell-based, human; settings: COLO 205, 8 h, 2X CC50
Outline: (§2)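 3,000,000 cells per T-25 flask in 10 ml RPMI were treated 8 h at twice the CC50, with MG-132 and 0.3% PEG-400 vehicle controls. Cells were PBS-washed and lysed by boiling 15 min in 2x Laemmli buffer. 100 μg protein was run on 7% SDS-PAGE and transferred to PVDF. Blots were blocked overnight in 5% milk, then probed with mouse anti-ubiquitin (1 h) and HRP anti-mouse (1:10,000, 1 h). ECL imaging and densitometry followed.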

[21] = test system: caspase-3/7 in COLO 205 cells; assay: Caspase-3/7 activation; format: cell-based, human; settings: COLO 205, 7.5 h, CC50 and twice the CC50, vs vehicle control (1% DMSO)
CEM cells [22] = assay: Annexin V-FITC/PI apoptosis/necrosis assay; format: cell-based, human; settings: 24 h, 2x CC50, compared to DMSO solvent control
CEM cells [23] = assay: Mitochondrial membrane potential; format: cell-based, human; settings: 6 h, CC50 and twice the CC50, vs untreated and DMSO
RPMI-8226 = assay: Differential nuclear staining; format: cell-based; settings: Homo sapiens, RPMI-8226, 48 h
Outline: as §1

[24] = Differential nuclear staining; format: cell-based; settings: human, Hs-27 cells (non-cancerous reference) versus RPMI-8226 cells
Outline: as §1

U266 = assay: Differential nuclear staining; format: cell-based; settings: Homo sapiens, U-266, 48 h
Outline: as §1

[25] = Differential nuclear staining; format: cell-based; settings: human, Hs-27 cells (non-cancerous reference) versus U266 cells
Outline: as §1

[26] = test system: poly-ubiquitinated proteins in CEM cells; assay: Western blot of poly-ubiquitinated proteins; format: cell-based, human; settings: 8 h, in comparison to COLO 205
Outline: as §2

CEM and COLO 205 cells = settings: 1 mM positive control, 24 h; cell line not stated
[27] = COLO 205, 24 h, read-out: 24 h CC50

O=C1C(=Cc2ccc(F)c(F)c2)CN(C(=O)C(Cl)Cl)CC1=Cc1ccc(F)c(F)c1 [compound 2608, 1-dichloroacetyl – 3,5-bis(3,4-difluorobenzylidene)-4-piperidone]
CC50 (HL-60): 0.064 µM
selectivity ratio at 48 h [1]: 7.11
CC50 (MM1 R): 0.016 µM
selectivity ratio at 48 h [2]: 28.4
CC20 (CEM): 0.0397 µM
selectivity ratio at 48 h [3]: 22.8
DNA fragmentation (sub G0/G1) (CEM cells [4]): induced DNA fragmentation
ROS accumulation (CEM cells [5]): Significant ROS
CC50 (RAMOS): 0.095 µM
selectivity ratio at 48 h [6]: 4.79
ROS accumulation (COLO 205 cells [7]): Significant ROS
PS externalization (Annexin V-FITC positive cells) (COLO 205 cells [8]): significant PS externalization
mitochondrial depolarization (COLO 205 cells [9]): significant mitochondrial depolarization
CC50 at 48 h [10]: 0.455 µM
selectivity ratio at 48 h [11]: 2.6
CC50 at 48 h [11]: 0.175 µM
CC50 (MM1 S): 0.0181 µM
selectivity ratio at 48 h [12]: 25.1
CC50 (PC-3): 0.301 µM
selectivity ratio at 48 h [13]: 1.51
CC50 (MDA-MB-231): 0.047 µM
selectivity ratio at 48 h [14]: 9.68
CC50 (PANC-1): 1.13 µM
selectivity ratio at 48 h [15]: 0.4
CC50 (HT-29): 0.162 µM
selectivity ratio at 48 h [16]: 2.8
CC50 at 48 h [17]: 0.12 µM
caspase-3/7 activation (caspase-3/7 in CEM cells): significant caspase-3/7 activation
DNA fragmentation (sub G0/G1) (COLO 205 cells [18]): but not in COLO 205
cell cycle profile (COLO 205 cells [18]): did not alter the cell cycle profile
selectivity ratio at 48 h [19]: 1.07
CC20 (COLO 205): 0.7616 µM
CC50 (COLO 205; [27]): 1.9 µM
CC50 (COLO 205; COLO 205, 48 h): 0.424 µM
accumulation of high molecular weight poly-ubiquitinated proteins (densitometry) [20]: 0.40 fold increase
caspase-3/7 activation [21]: significant caspase-3/7 activation
PS externalization (Annexin V-FITC positive cells) (CEM cells [22]): significant PS externalization
mitochondrial depolarization (CEM cells [23]): significant mitochondrial depolarization
CC50 (RPMI-8226): 0.0397 µM
selectivity ratio at 48 h [24]: 11.5
CC50 (U266): 0.0144 µM
selectivity ratio at 48 h [25]: 31.6

CC(C)C[C@@H](C=O)NC(=O)[C@H](CC(C)C)NC(=O)[C@H](CC(C)C)NC(=O)OCc1ccccc1 [MG132, reference compound] (Cbz-Leu-Leu-Leu-aldehyde)
proteasome inhibition (poly-ubiquitinated proteins, in words) [26]: slight proteasome inhibition
accumulation of high molecular weight poly-ubiquitinated proteins (densitometry) [20]: 1 fold increase

O=C1C(=Cc2ccc(Cl)c(Cl)c2)CN(C(=O)C(Cl)Cl)CC1=Cc1ccc(Cl)c(Cl)c1 [compound 2610, 1-dichloroacetyl-3,5-bis(3,4-dichlorobenzylidene)-4-piperidone]
CC50 (HL-60): 0.024 µM
selectivity ratio at 48 h [1]: 8.33
CC50 (MM1 R): 0.009 µM
selectivity ratio at 48 h [2]: 22.2
CC20 (CEM): 0.0372 µM
selectivity ratio at 48 h [3]: 6.66
DNA fragmentation (sub G0/G1) (CEM cells [4]): caused DNA fragmentation on both cell lines
ROS accumulation (CEM cells [5]): Significant ROS
CC50 (RAMOS): 0.036 µM
selectivity ratio at 48 h [6]: 5.55
ROS accumulation (COLO 205 cells [7]): Significant ROS
PS externalization (Annexin V-FITC positive cells) (COLO 205 cells [8]): significant PS externalization
mitochondrial depolarization (COLO 205 cells [9]): significant mitochondrial depolarization
CC50 at 48 h [10]: 0.2 µM
selectivity ratio at 48 h [11]: 1.66
CC50 at 48 h [11]: 0.12 µM
CC50 (MM1 S): 0.0261 µM
selectivity ratio at 48 h [12]: 7.66
CC50 (PC-3): 0.446 µM
selectivity ratio at 48 h [13]: 0.44
CC50 (MDA-MB-231): 0.121 µM
selectivity ratio at 48 h [14]: 1.65
CC50 (PANC-1): 0.414 µM
selectivity ratio at 48 h [15]: 0.48
CC50 (HT-29): 0.036 µM
selectivity ratio at 48 h [16]: 5.55
CC50 at 48 h [17]: 0.176 µM
caspase-3/7 activation (caspase-3/7 in CEM cells): significant caspase-3/7 activation
DNA fragmentation (sub G0/G1) (COLO 205 cells [18]): caused DNA fragmentation on both cell lines
cell cycle profile (COLO 205 cells [18]): did not alter the cell cycle profile
selectivity ratio at 48 h [19]: 0.12
CC20 (COLO 205): 1.5164 µM
CC50 (COLO 205; [27]): 3.79 µM
CC50 (COLO 205; COLO 205, 48 h): 1.66 µM
accumulation of high molecular weight poly-ubiquitinated proteins (densitometry) [20]: 1.41 fold increase
caspase-3/7 activation [21]: significant caspase-3/7 activation
PS externalization (Annexin V-FITC positive cells) (CEM cells [22]): significant PS externalization
mitochondrial depolarization (CEM cells [23]): significant mitochondrial depolarization
CC50 (RPMI-8226): 0.334 µM
selectivity ratio at 48 h [24]: 0.599
CC50 (U266): 0.762 µM
selectivity ratio at 48 h [25]: 0.26

OO [H20_2, hydrogen peroxide]
percentage of PS externalization (CEM and COLO 205 cells): 39%
